ChEMBL document CHEMBL1125434, “Preparation and in vitro and in vivo evaluation of quinolones with selective activity against gram-positive organisms” (1992)
Converted amounts (≈) assume the structure as drawn.

Experiments:
Type in all cases: functional
Staphylococcus aureus [1] = assay: In vitro minimum inhibitory concentration against Staphylococcus aureus A 5177 using brain-heart infusion agar
Procedure, shortened: (§1)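 Overnight cultures were grown in BHI broth at 36 °C. Twofold dilutions of a 2000 µg/mL stock were made in BHI agar, giving 200–0.005 µg/mL. Plates received about 10^4 organisms and were incubated for 18 h at 36 °C. MIC was the lowest concentration with no visible growth on the plate.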

Streptococcus agalactiae = assay: In vitro minimum inhibitory concentration against Streptococcus agalactiae CMX 508 using brain-heart infusion agar; procedure, shortened: as §1
Streptococcus equinus = assay: In vitro minimum inhibitory concentration against Streptococcus bovis A5169 using brain-heart infusion agar; procedure, shortened: as §1
Streptococcus pyogenes = assay: In vitro minimum inhibitory concentration against Streptococcus pyogenes 930 using brain-heart infusion agar; procedure, shortened: as §1
Pseudomonas aeruginosa [2] = assay: In vitro minimum inhibitory concentration against Pseudomonas aeruginosa A5007 using brain-heart infusion agar; procedure, shortened: as §1
Staphylococcus aureus [3] = assay: In vitro minimum inhibitory concentration against Staphylococcus aureus ATCC 6538P using brain-heart infusion agar; procedure, shortened: as §1
[4] = system: Staphylococcus epidermidis; assay: In vitro minimum inhibitory concentration against Staphylococcus epidermidis 3159 using brain-heart infusion agar; procedure, shortened: as §1
Klebsiella pneumoniae [5] = assay: In vitro minimum inhibitory concentration against Klebsiella pneumoniae 8045 using brain-heart infusion agar; procedure, shortened: as §1
Acinetobacter = assay: In vitro minimum inhibitory concentration against Acinetobacter CMX 669 using brain-heart infusion agar; procedure, shortened: as §1
Escherichia coli = assay: In vitro minimum inhibitory concentration against Escherichia coli Juhl using brain-heart infusion agar; procedure, shortened: as §1
Klebsiella aerogenes = assay: In vitro minimum inhibitory concentration against Enterobacter aerogenes ATCC 13048 using brain-heart infusion agar; procedure, shortened: as §1
Enterococcus faecium = assay: In vitro minimum inhibitory concentration against Enterococcus faecium ATCC 8043 using brain-heart infusion agar; procedure, shortened: as §1
Pseudomonas aeruginosa [6] = assay: In vitro minimum inhibitory concentration against Pseudomonas aeruginosa K799 / WT using brain-heart infusion agar; procedure, shortened: as §1
Staphylococcus aureus [7] = assay: In vitro minimum inhibitory concentration against Staphylococcus aureus CMX 553 using brain-heart infusion agar; procedure, shortened: as §1
Staphylococcus aureus [8] = assay: In vitro minimum inhibitory concentration against Staphylococcus aureus NCTC 10649 using brain-heart infusion agar; procedure, shortened: as §1
Staphylococcus aureus [9] = assay: In vivo antibacterial activity against Staphylococcus aureus NCTC 10649 infected mouse by subcutaneous administration; conditions: sc
Procedure, shortened: (§2)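 Compound was given in water or in dilute NaOH diluted with water, orally or subcutaneously. The dose was split equally between 1 and 5 h post-infection. Groups were 10 mice at ≥3 dose levels. ED50 was calculated from day-6 cumulative mortality by the trimmed Logit method.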

Staphylococcus aureus [10] = assay: In vivo antibacterial activity against Staphylococcus aureus NCTC 10649 infected mouse by oral administration; procedure, shortened: as §2
Klebsiella pneumoniae [11] = assay: In vitro minimum inhibitory concentration brain-heart infusion agar; procedure, shortened: as §1
Pseudomonas aeruginosa [12] = assay: Not Plasmodium species

| SMILES | MIC (Staphylococcus aureus [1]) [µg/mL] | MIC (Streptococcus agalactiae) [µg/mL] | MIC (Streptococcus equinus) [µg/mL] | MIC (Streptococcus pyogenes) [µg/mL] | MIC (Pseudomonas aeruginosa [2]) [µg/mL] | MIC (Staphylococcus aureus [3]) [µg/mL] | MIC [4] [µg/mL] | MIC (Klebsiella pneumoniae [5]) [µg/mL] | MIC (Acinetobacter) [µg/mL] | MIC (Escherichia coli) [µg/mL] | MIC (Klebsiella aerogenes) [µg/mL] | MIC (Enterococcus faecium) [µg/mL] | MIC (Pseudomonas aeruginosa [6]) [µg/mL] | MIC (Staphylococcus aureus [7]) [µg/mL] | MIC (Staphylococcus aureus [8]) [µg/mL] | ED50 (Staphylococcus aureus [9]) [mg/kg] | ED50 (Staphylococcus aureus [10]) [mg/kg] | MIC (Klebsiella pneumoniae [11]) [µg/mL] | MIC (Pseudomonas aeruginosa [12]) [µg/mL] |
| --- | --- | --- | --- | --- | --- | --- | --- | --- | --- | --- | --- | --- | --- | --- | --- | --- | --- | --- | --- |
| NC1CCN(c2nc3c(cc2F)c(=O)c(C(=O)O)cn3C2CC2)C1 (stereo not given) | 0.2 (≈ 0.602 µM) | 0.39 (≈ 1.17 µM) | 0.78 (≈ 2.35 µM) | 0.39 (≈ 1.17 µM) | 0.1 (≈ 0.301 µM) | 0.1 (≈ 0.301 µM) | 0.1 (≈ 0.301 µM) | 0.01 (≈ 0.0301 µM) | 0.1 (≈ 0.301 µM) | 0.01 (≈ 0.0301 µM) | 0.02 (≈ 0.0602 µM) | 0.39 (≈ 1.17 µM) | 0.1 (≈ 0.301 µM) | 0.1 (≈ 0.301 µM) | – | – | – | – | – |
| O=C1CCN(c2cc3c(cc2F)c(=O)c(C(=O)O)cn3C2CC2)C1 | 3.1 (≈ 9.38 µM) | 100 (≈ 303 µM) | > 100 | > 100 | > 100 | 1.56 (≈ 4.72 µM) | 3.1 (≈ 9.38 µM) | 6.2 (≈ 18.8 µM) | 50 (≈ 151 µM) | 6.2 (≈ 18.8 µM) | 12.5 (≈ 37.8 µM) | > 100 | > 100 | 3.1 (≈ 9.38 µM) | 1.56 (≈ 4.72 µM) | – | – | – | – |
| O=C1CCN(c2nc3c(cc2F)c(=O)c(C(=O)O)cn3-c2ccc(F)cc2F)CC1 | 0.1 (≈ 0.24 µM) | 1.56 (≈ 3.74 µM) | 3.1 (≈ 7.43 µM) | 1.56 (≈ 3.74 µM) | 12.5 (≈ 30 µM) | 0.05 (≈ 0.12 µM) | 0.2 (≈ 0.479 µM) | 0.39 (≈ 0.934 µM) | 1.56 (≈ 3.74 µM) | 0.39 (≈ 0.934 µM) | 3.1 (≈ 7.43 µM) | 1.56 (≈ 3.74 µM) | 3.1 (≈ 7.43 µM) | 0.1 (≈ 0.24 µM) | 0.1 (≈ 0.24 µM) | – | – | – | – |
| O=C(O)c1cn(-c2ccc(F)cc2F)c2nc(N3CCC(=NO)CC3)c(F)cc2c1=O | 0.1 (≈ 0.231 µM) | 0.78 (≈ 1.8 µM) | 3.1 (≈ 7.17 µM) | 1.56 (≈ 3.61 µM) | 12.5 (≈ 28.9 µM) | 0.05 (≈ 0.116 µM) | 0.2 (≈ 0.463 µM) | 0.78 (≈ 1.8 µM) | 3.1 (≈ 7.17 µM) | 0.78 (≈ 1.8 µM) | 3.1 (≈ 7.17 µM) | 1.56 (≈ 3.61 µM) | 6.2 (≈ 14.3 µM) | 0.2 (≈ 0.463 µM) | 0.1 (≈ 0.231 µM) | > 2 | > 8 | – | – |
| O=C(O)c1cn(C2CC2)c2c(F)c(N3CC/C(=N\O)C3)c(F)cc2c1=O | 0.01 (≈ 0.0275 µM) | 0.1 (≈ 0.275 µM) | 0.2 (≈ 0.55 µM) | 0.1 (≈ 0.275 µM) | 0.78 (≈ 2.15 µM) | < 0.005 | 0.02 (≈ 0.055 µM) | 0.05 (≈ 0.138 µM) | 0.2 (≈ 0.55 µM) | 0.02 (≈ 0.055 µM) | 0.39 (≈ 1.07 µM) | 0.1 (≈ 0.275 µM) | 0.78 (≈ 2.15 µM) | 0.02 (≈ 0.055 µM) | 0.01 (≈ 0.0275 µM) | 1.5 | 3 | – | – |
| O=C1CCN(c2c(F)cc3c(=O)c(C(=O)O)cn(C4CC4)c3c2F)C1 | 0.78 (≈ 2.24 µM) | 12.5 (≈ 35.9 µM) | 50 (≈ 144 µM) | 25 (≈ 71.8 µM) | 50 (≈ 144 µM) | 0.78 (≈ 2.24 µM) | 1.56 (≈ 4.48 µM) | 0.39 (≈ 1.12 µM) | 3.1 (≈ 8.9 µM) | 0.39 (≈ 1.12 µM) | 1.56 (≈ 4.48 µM) | 6.2 (≈ 17.8 µM) | 50 (≈ 144 µM) | 0.39 (≈ 1.12 µM) | 0.39 (≈ 1.12 µM) | – | – | – | – |
| O=C(O)c1cn(C2CC2)c2nc(N3CC/C(=N\O)C3)c(F)cc2c1=O | 0.05 (≈ 0.144 µM) | 0.2 (≈ 0.578 µM) | 0.78 (≈ 2.25 µM) | 0.39 (≈ 1.13 µM) | > 100 | 0.02 (≈ 0.0578 µM) | 0.05 (≈ 0.144 µM) | – | 0.2 (≈ 0.578 µM) | 0.02 (≈ 0.0578 µM) | 0.2 (≈ 0.578 µM) | 0.39 (≈ 1.13 µM) | – | 0.05 (≈ 0.144 µM) | 0.05 (≈ 0.144 µM) | – | – | 0.05 (≈ 0.144 µM) | 0.78 (≈ 2.25 µM) |
| O=C(O)c1cn(C2CC2)c2c(F)c(N3CCC(=NO)CC3)c(F)cc2c1=O | 0.02 (≈ 0.053 µM) | 0.2 (≈ 0.53 µM) | 0.39 (≈ 1.03 µM) | 0.1 (≈ 0.265 µM) | 3.1 (≈ 8.22 µM) | 0.01 (≈ 0.0265 µM) | 0.02 (≈ 0.053 µM) | 0.1 (≈ 0.265 µM) | 0.39 (≈ 1.03 µM) | 0.2 (≈ 0.53 µM) | 0.39 (≈ 1.03 µM) | 0.2 (≈ 0.53 µM) | 1.56 (≈ 4.13 µM) | 0.05 (≈ 0.133 µM) | 0.02 (≈ 0.053 µM) | 6.7 | 3 | – | – |
| O=C1CCN(c2cc3c(cc2F)c(=O)c(C(=O)O)cn3-c2ccc(F)cc2F)C1 | 1.56 (≈ 3.88 µM) | 12.5 (≈ 31.1 µM) | > 100 | 25 (≈ 62.1 µM) | > 100 | 0.39 (≈ 0.969 µM) | 1.56 (≈ 3.88 µM) | 6.2 (≈ 15.4 µM) | 12.5 (≈ 31.1 µM) | 12.5 (≈ 31.1 µM) | 12.5 (≈ 31.1 µM) | 25 (≈ 62.1 µM) | 50 (≈ 124 µM) | 1.56 (≈ 3.88 µM) | 0.39 (≈ 0.969 µM) | – | – | – | – |
